ChEMBL document CHEMBL2163197, “Synthesis and antimitotic and tubulin interaction profiles of novel pinacol derivatives of podophyllotoxins” (2012)
Counter-ions that a name gives are not always drawn. The source made the active and inactive calls. The calls are words filed in the database; no cut-off is given here.

What was measured:
[1] = system: A549; test: Growth inhibition of human A549 cells after 72 hrs by SRB assay; assay type: functional; conditions: A549, 72 h
Summary of the method: (§1)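 Cell lines kept in RPMI with 10% FCS, 2 mM L-glutamine, penicillin/streptomycin at 37 °C, 5% CO2. Exposure 72 h to 10 concentrations from 10 to 0.0026 μg/mL. Cells fixed in 1% glutaraldehyde, stained with 0.4% SRB for 30 min, dye extracted in 10 mM Trizma base, absorbance read at 490 nm. GI50 from triplicate dose-response cultures by NCI algorithm; mean ± SD of three independent experiments.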

[2] = system: HT-29; test: Growth inhibition of human HT-29 cells after 72 hrs by SRB assay; assay type: functional; conditions: HT-29, 72 h; summary of the method: as §1
[3] = system: SK-BR-3; test: Growth inhibition of human SKBR3 cells after 72 hrs by SRB assay; assay type: functional; conditions: SK-BR-3, 72 h; summary of the method: as §1
[4] = species: Bos taurus; test: Inhibition of bovine brain tubulin polymerization at 1 uM after 30 mins by spectrophotometric analysis
[5] = system: A549; test: Antimitotic activity in human A549 cells assessed as induction of microtubule depolymerization at 0.05 to 100 uM after 20 hrs by Hoechst 33342 staining-based fluorescence microscopy; assay type: functional, cell-based
Summary of the method: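 A-549 lung carcinoma cells plated at 150 000 cells/ml on coverslips, cultured overnight, then exposed to ligands or DMSO vehicle (residual DMSO <0.5%). Cells permeabilised with Triton X100, fixed in 3.7% formaldehyde, stained with DM1A anti-α-tubulin and FITC secondary, chromatin stained with 1 μg/mL Hoechst 33342. Examined by epifluorescence microscopy. Methods state 24 h exposure; legend states 20 h.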

[6] = system: A549; test: Cell cycle arrest in human A549 cells assessed as accumulation at G2/M phase at 0.001 to 100 uM after 20 hrs by propidium iodide staining-based flow cytometry; assay type: functional
Summary of the method: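 A-549 cells (180 000 per mL) incubated 20 h with ligands from 1 nM to 100 μM, with untreated and DMSO vehicle controls. Cells fixed in 70% ethanol, RNase-treated and stained with propidium iodide. DNA content read by flow cytometry to give percent of cells in each cycle phase. Lowest concentration giving G2/M arrest recorded.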

[7] = species: Bos taurus; test: Displacement of MTC from bovine brain tubulin colchicine binding site at 20 uM by fluorometric assay
Summary of the method: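 Calf brain tubulin 10 μM with 10 μM MTC in 10 mM sodium phosphate, 0.1 mM GTP, pH 7.0, with 20 μM ligand. Excitation at 350 nm. Fluorescence emission spectra recorded and the decrease relative to tubulin-bound MTC taken as displacement from the colchicine site.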

Row | Compound | GI50 [1] | GI50 [2] | GI50 [3] | inhibition [4] | Activity [5] | Activity [6] | Activity [7]
1 | COc1ccc([C@@](C)(O)[C@@]2(O)c3cc4c(cc3[C@@H](c3cc(OC)c(OC)c(OC)c3)[C@H]3C(=O)OC[C@@H]32)OCO4)cc1OC | 2620 nM | 4750 nM | 4990 nM | – | – | – | –
2 | COc1cc([C@@H]2c3cc4c(cc3[C@](O)(C(C)(C)O)[C@H]3COC(=O)[C@H]23)OCO4)cc(OC)c1OC | 577 nM | 598 nM | 457 nM | – | – | – | –
3 | COc1cc([C@@H]2c3cc4c(cc3[C@@](O)(C3(O)CCCCC3)[C@H]3COC(=O)[C@H]23)OCO4)cc(OC)c1OC | 547 nM | 859 nM | 610 nM | – | – | – | –
4 | COc1cc([C@@H]2c3cc4c(cc3[C@@](O)(C3(O)CCOCC3)[C@H]3COC(=O)[C@@H]23)OCO4)cc(OC)c1OC | 8920 nM | 15400 nM | 8010 nM | 2.8% | Active | >70% | –
5 | COc1cc([C@@H]2c3cc4c(cc3[C@](O)(C3(O)CCSCC3)[C@H]3COC(=O)[C@@H]23)OCO4)cc(OC)c1OC | 3320 nM | 2620 nM | 1780 nM | – | – | – | –
6 | COc1cc([C@@H]2c3cc4c(cc3[C@](O)([C@H](O)C3CC=CCC3)[C@H]3COC(=O)[C@H]23)OCO4)cc(OC)c1OC (stereo not given in full) | 2030 nM | 2510 nM | 2430 nM | – | – | – | –
7 | COc1cc([C@@H]2c3cc4c(cc3C(=C(C)C)[C@H]3COC(=O)[C@@H]23)OCO4)cc(OC)c1OC | 6440 nM | 8280 nM | 3780 nM | – | – | – | –
8 | COc1cc([C@@H]2c3cc4c(cc3[C@@]3(OC(C)(C)O[C@@H]3C)[C@H]3COC(=O)[C@H]23)OCO4)cc(OC)c1OC | 6220 nM | 5230 nM | 5870 nM | – | – | – | –
9 | C=C1c2cc3c(cc2[C@@H](c2cc(OC)c(OC)c(OC)c2)[C@@H]2C(=O)OC[C@H]12)OCO3 | 28.1 nM | 78.1 nM | 66.8 nM | – | – | – | –
10 | COc1cc([C@@H]2c3cc4c(cc3[C@](O)(C3(O)C5CCCC3CCC5)[C@H]3COC(=O)[C@H]23)OCO4)cc(OC)c1OC (stereo not given in full) | 6.39 nM | 5.14 nM | 7.39 nM | 45.1% | Active | >70% | –
11 | COc1cc([C@@H]2c3cc4c(cc3[C@H](O)[C@H]3COC(=O)[C@H]23)OCO4)cc(OC)c1OC [PODOFILOX] | 12 nM | 12 nM | – | 7% | Active | >70% | 25%
12 | COc1cc([C@@H]2c3cc4c(cc3[C@](O)(C3(O)CCOCC3)[C@H]3COC(=O)[C@@H]23)OCO4)cc(OC)c1OC | 29 nM | 26.8 nM | 25.9 nM | 21.1% | Active | >70% | –
13 | COc1cc([C@@H]2c3cc4c(cc3[C@@H](O)[C@H]3COC(=O)[C@H]23)OCO4)cc(OC)c1OC [EPIPODOPHYLLOTOXIN] | 60 nM | 60 nM | – | – | – | – | –
14 | COc1cc([C@@H]2c3cc4c(cc3[C@](O)([C@](O)(c3ccccc3)C(C)C)[C@H]3COC(=O)[C@H]23)OCO4)cc(OC)c1OC | 139 nM | 159 nM | 148 nM | – | Active | >70% | –
15 | COc1cc([C@@H]2c3cc4c(cc3[C@H](C(C)C)[C@H]3COC(=O)[C@@H]23)OCO4)cc(OC)c1OC | 79.5 nM | 83.1 nM | 84.1 nM | 84.5% | Active | >70% | 35%
16 | COc1cc([C@@H]2c3cc4c(cc3[C@@](O)(C(O)(c3ccccc3)c3ccccc3)[C@H]3COC(=O)[C@H]23)OCO4)cc(OC)c1OC | 874 nM | 528 nM | 524 nM | – | – | – | –

Row | Compound | GI50 [1] | GI50 [2] | GI50 [3] | inhibition [4] | Activity [5] | Activity [6] | Activity [7]
17 | COc1cc([C@@H]2c3cc4c(cc3[C@](O)(C3(O)CCCCC3)[C@H]3COC(=O)[C@@H]23)OCO4)cc(OC)c1OC | 3620 nM | 2900 nM | 1250 nM | – | – | – | –
18 | COc1cc([C@@H]2c3cc4c(cc3/C(=C(\c3ccccc3)C(C)C)[C@H]3COC(=O)[C@@H]23)OCO4)cc(OC)c1OC | 6210 nM | 11400 nM | 14300 nM | – | – | – | –
19 | COc1cc([C@@H]2c3cc4c(cc3[C@](O)([C@](C)(O)C(C)C)[C@H]3COC(=O)[C@H]23)OCO4)cc(OC)c1OC | 254 nM | 204 nM | 181 nM | – | – | – | –
20 | COc1cc([C@@H]2c3cc4c(cc3[C@](O)([C@@](C)(O)C(C)C)[C@H]3COC(=O)[C@H]23)OCO4)cc(OC)c1OC | 1150 nM | 1730 nM | 1030 nM | – | – | – | –
21 | COc1cc([C@@H]2c3cc4c(cc3[C@](O)(C3(O)CCC3)[C@H]3COC(=O)[C@H]23)OCO4)cc(OC)c1OC | 191 nM | 198 nM | 219 nM | – | Active | >70% | –
22 | COc1cc([C@@H]2c3cc4c(cc3[C@@](O)(C3(O)C5CCCC3CCC5)[C@H]3COC(=O)[C@H]23)OCO4)cc(OC)c1OC (stereo not given in full) | 5680 nM | 6420 nM | 6720 nM | 12% | Active | >70% | 15%
23 | COc1cc([C@@H]2c3cc4c(cc3/C(=C(/C)C(C)C)[C@H]3COC(=O)[C@@H]23)OCO4)cc(OC)c1OC | 7700 nM | 10200 nM | 4530 nM | – | – | – | –
24 | CCC[C@@H](O)[C@@]1(O)c2cc3c(cc2[C@@H](c2cc(OC)c(OC)c(OC)c2)[C@H]2C(=O)OC[C@@H]21)OCO3 | 279 nM | 404 nM | 288 nM | – | – | – | –
25 | COc1cc([C@@H]2c3cc4c(cc3[C@@](O)(C3(O)CCCC3)[C@H]3COC(=O)[C@H]23)OCO4)cc(OC)c1OC | 1690 nM | 2720 nM | 2420 nM | – | – | – | –
26 | COc1cc([C@@H]2c3cc4c(cc3[C@@](O)(C(C)(C)O)[C@H]3COC(=O)[C@H]23)OCO4)cc(OC)c1OC | 1480 nM | 659 nM | 511 nM | – | – | – | –
27 | COc1cccc2c1C(=O)c1c(O)c3c(c(O)c1C2=O)C[C@@](O)(C(=O)CO)C[C@@H]3O[C@H]1C[C@H](N)[C@H](O)[C@H](C)O1 [DOXORUBICIN HYDROCHLORIDE] | 60.3 nM | 153 nM | 65.5 nM | – | – | – | –
28 | COc1cc([C@@H]2c3cc4c(cc3[C@](O)(C3(O)CCCCC3)[C@H]3COC(=O)[C@H]23)OCO4)cc(OC)c1OC | 90.8 nM | 97.5 nM | 64.9 nM | – | Active | >70% | –
29 | COc1cc([C@@H]2c3cc4c(cc3[C@@]3(OC(C)(C)O[C@H]3C)[C@H]3COC(=O)[C@H]23)OCO4)cc(OC)c1OC | 6020 nM | 6560 nM | 6140 nM | – | – | – | –
30 | COc1cc([C@@H]2c3cc4c(cc3[C@](O)(C(O)(c3ccccc3)c3ccccc3)[C@H]3COC(=O)[C@H]23)OCO4)cc(OC)c1OC | 376 nM | 281 nM | 313 nM | – | – | – | –
31 | COc1cc([C@@H]2c3cc4c(cc3[C@](O)(C3(O)CCCC3)[C@H]3COC(=O)[C@H]23)OCO4)cc(OC)c1OC | 444 nM | 451 nM | 439 nM | – | Active | >70% | –
